Bioassay records deposited in PubChem BioAssay by several laboratories.
An excerpt weighted towards active compounds, which were near 2.6% of everything screened.
Platelet DG rel = inhibitors of platelet dense granule secretion, primary screen, cell-based, MLPCN, human platelets. human platelet-rich plasma, SFLLRN dense granule ATP release, luminescence. inhibition, %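 (compounds screened at 7.5 µM in platelet-rich plasma)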. AID 1663, 2009. 300,000 compounds, 0.22% hits;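 active means mean replicate score, as percent of positive control, at or above 50; inconclusive means mean below 50 but at least one replicate at or above 50; inactive means mean and every replicate below 50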
SENP7 inh = SENP7 protease inhibitors, primary screen, biochemical, luminescence, uHTS; inhibition, % at 5 µM; Sentrin-specific protease 7 (Homo sapiens), Q9BQF6; recombinant SENP7, Z-RLRGG-aminoluciferin luminescence, 40 min; 330,000 compounds, 1.5% hits;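 active means inhibition above about 50% at the single test dose, limit read from the data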;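 further: plate controls were DMSO with enzyme for no effect and no enzyme buffer wells for full effect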
Target sequence (Q9BQF6 706-1050 limits assumed): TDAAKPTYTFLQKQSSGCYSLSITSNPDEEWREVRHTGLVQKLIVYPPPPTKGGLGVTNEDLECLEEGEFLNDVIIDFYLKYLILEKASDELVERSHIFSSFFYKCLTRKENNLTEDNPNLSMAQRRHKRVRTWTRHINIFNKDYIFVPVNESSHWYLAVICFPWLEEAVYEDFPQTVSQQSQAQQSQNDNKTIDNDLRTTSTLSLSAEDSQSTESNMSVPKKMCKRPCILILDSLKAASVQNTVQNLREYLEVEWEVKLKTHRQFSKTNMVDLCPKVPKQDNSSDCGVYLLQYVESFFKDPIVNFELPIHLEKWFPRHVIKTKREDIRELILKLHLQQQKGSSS
SENP8 block-1 = SENP8 protease inhibitors, primary screen, biochemical, luminescence | AID 2540, 2010 | Sentrin-specific protease 8 (Homo sapiens), Q96LD8 | 330,000 compounds, 1.2% hits | inhibition, % at 10 µM | purified SENP8, Z-RLRGG-aminoluciferin cleavage; in the data active means inhibition above about 50%
Target sequence (Q96LD8 whole entry, looked up): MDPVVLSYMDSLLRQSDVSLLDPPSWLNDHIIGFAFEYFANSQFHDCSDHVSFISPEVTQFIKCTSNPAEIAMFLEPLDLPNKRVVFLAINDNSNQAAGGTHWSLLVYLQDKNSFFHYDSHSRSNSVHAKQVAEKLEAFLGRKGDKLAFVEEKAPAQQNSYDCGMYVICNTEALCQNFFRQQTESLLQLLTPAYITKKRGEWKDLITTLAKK
SENP8 block-2 = human SENP8 protease inhibitors, primary screen, biochemical, fluorescence, Nedd8 protein substrate, uHTS | inhibition, % at 20 µM | AID 602440, 2012 | Sentrin-specific protease 8 (Homo sapiens), Q96LD8 | 360,000 compounds, 0.64% hits | recombinant SENP8; in the data active means inhibition mostly above about 40%, no sharp cut-off; inactive means mostly below about 27%
SENP1 inh = human SENP1 catalytic domain inhibitors, primary screen, biochemical, FRET, uHTS | recombinant SENP1 catalytic domain, CyPet-SUMO1-YPet FRET cleavage | inhibition, % at 10 µM | 360,000 compounds, 0.21% hits | AID 624204, 2012;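 active means inhibition at least 30% at 10 µM, raw YFP signal under a set limit, fluorescence ratio 0.5 to 1.5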;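 further: 0% = enzyme with DMSO and 100% = no enzyme wells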
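Test system: recombinant human SENP1 catalytic domain, His6-tagged / Medium: pH 8 Tris buffer with EDTA, NaCl, BME, BSA, NP40, catalase / Also added: SUMO1 FRET substrate flanked by Cypet and Ypet, 25 nM / Times: 50 min reaction at room temperature / Signal: FRET, CFP and YFP emission / Control set: no-enzyme low control and enzyme-plus-DMSO high control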
SENP6 inh = SENP6 protease inhibitors, primary screen, biochemical, luminescence, uHTS; Recombinant SENP6 catalytic domain, aminoluciferin luminescence; inhibition, % at 10 µM; 330,000 compounds, 1.8% hits;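 active means inhibition above about 50% at the single tested dose, limit read from the data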;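 further: plate controls were DMSO wells with enzyme for no effect and DMSO wells lacking enzyme for full effect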
SENP1 inh conf = human SENP1 catalytic domain inhibitors, confirmation, biochemical, FRET endpoint, single concentration; shares compounds with SENP1 inh; recombinant SENP1, CyPet-SUMO1-YPet FRET cleavage; inhibition, % at 10 µM; 520 compounds, 34% hits; AID 651678, 2012; in the data active means inhibition mostly above about 35%, no sharp cut-off; inactive means mostly below about 32%;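 further: 0% = enzyme with DMSO and 100% = no enzyme control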
SENP1 kinetic = human SENP1 catalytic domain inhibitors, confirmation, biochemical, kinetic FRET, single concentration | shares compounds with SENP1 inh | recombinant SENP1, CyPet-SUMO1-YPet FRET kinetic cleavage | inhibition, % at 10 µM | 520 compounds, 26% hits; in the data active means inhibition mostly above about 32%, no sharp cut-off; inactive means mostly below about 29%;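 further: 0% = DMSO with enzyme and 100% = no enzyme substrate only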
Starred values were filed as active, the others as inactive; ? = inconclusive; · = not tested or not shown.

SMILES	Platelet DG rel	SENP7 inh	SENP8 block-1	SENP8 block-2	SENP1 inh	SENP6 inh	SENP1 inh conf	SENP1 kinetic
Cc1nc(-c2cccc(NC(=O)c3cc4cc(Br)ccc4oc3=O)c2)cs1	-16.5	4.3	8.9	16.2	37.8*	-0.2	-8.9	-5.7
CCOC(=O)C1CCN(Cc2ccccn2)CC1	-11.5	1.2	3.7	·	·	10.3	·	·
CN(C)c1ccc(/C=N/NC(=O)c2cccc(C(=O)N/N=C/c3ccc(N(C)C)cc3)n2)cc1	1.4	6.6	-0.8	-8.0	37.6*	5.9	-0.6	10.1
O=C(O)c1cc2ccc(O)cc2oc1=O	·	·	·	-422.9	-29.4	·	·	·
O=C(Nc1cc2c(cc1Cl)-c1ccc([N+](=O)[O-])cc1C2=NO)C(F)(F)F	·	·	·	12.6	84.8*	·	57.0*	36.3*
CCN(CC(=O)Nc1ccc2c(c1)OCCO2)C(=O)/C=C/c1cccc(C(F)(F)F)c1	·	3.0	1.1	10.5	0.0	-6.6	·	·
O=C(CCn1c(=O)[nH]c2ccccc2c1=O)NCCSCc1ccccc1	-2.8	1.9	6.2	1.3	3.2	7.2	·	·
CCOC(=O)C1=C(C)N=c2sc(=Cc3cc(Cl)c(OCC(=O)O)c(Cl)c3)c(=O)n2C1c1cccc(OC)c1 (centres undefined)	·	·	·	14.1	52.3*	·	51.1*	35.4*
O=C(c1ccc(Cl)cc1)c1nnc(-c2ccncc2)o1	0.7	11.9	3.6	31.7	1.5	23.7	·	·
Cc1cc(C)n(CC(=O)NNC(=O)CC(C)c2ccccc2)n1 (centres undefined)	·	3.3	8.5	2.7	0.3	8.6	·	·
CN(C)c1ccc(/C=N/NC(=O)C(=O)/C=C2\NC3(CCCC3)Cc3ccccc32)cc1	-8.0	-6.5	-11.0	16.2	53.2*	-27.5	36.9*	27.9
N#C/C(=C/C1=C(N2CCOCC2)C(=C/c2cccc([N+](=O)[O-])c2)/CC1)C(=O)Nc1ccccc1F	·	·	·	36.0	73.0*	·	13.5	14.7
COc1cc(SC#N)ccc1N=Cc1c(C)[nH]n(-c2ccc(C)cc2C)c1=O	12.2	5.9	5.9	29.0	66.7*	7.4	38.4*	34.3*
CC1CCCCN1C(=O)Cn1nnc(-c2cccnc2)n1 (centres undefined)	7.6	-5.8	-9.7	-7.5	29.7*	-24.0	33.9	22.8
CC(C)C(NC(=O)c1c(F)cccc1F)C(=O)N1CCN(S(=O)(=O)/C=C/c2ccccc2)CC1 (centres undefined)	·	1.8	3.7	17.9	-1.5	-11.0	·	·
O=C(O)c1ccccc1C(=O)Nc1ccccc1NC(=O)c1ccccc1C(=O)O	9.3	2.8	-6.0	-5.3	88.2*	-5.3	-7.1	-0.5
c1cncc(Nc2nc(-c3cccnc3)cs2)c1	41.1	8.2	-4.9	17.9	0.9	7.1	·	·
Cc1[nH]ccc2cc3nc4ccccc4c3cc12	·	·	·	-468.6	-26.5	·	·	·
O=C1CC[C@@H]2C[C@@]3(C[C@@H]4CCN1[C@H]24)Nc1cc([N+](=O)[O-])ccc1NC3=NCc1ccccc1	·	·	·	31.3	54.8*	·	42.1*	26.3
O=S1(=O)CC(N2CCN(CC3CC3)CC2)CN1Cc1ccccc1 (centres undefined)	·	·	·	15.6	0.7	·	·	·
Nc1ccc2c(c1)C(=NO)c1cc([N+](=O)[O-])ccc1-2	·	·	·	34.2	82.6*	·	86.4*	46.5*
Cc1ccc(NC(=O)Nc2cccs2)nc1	-3.6	-10.4	-20.4	18.8	0.8	-13.3	·	·
O=C(c1nc2ccccn2c1CNCCCn1cccn1)N1CCCC1	27.1	-9.0	-6.4	1.1	-2.8	-8.7	·	·
COc1cc(CN2C[C@@H](CO)O[C@@H](n3cnc4c(NCC(C)C)ncnc43)C2)cc(OC)c1OC	·	·	·	16.7	1.8	·	·	·
Cc1cccc(C(=O)NN2C(=O)C3C(c4ccccc4)C=CC(c4ccccc4)C3C2=O)c1 (centres undefined)	-2.9	-5.4	1.6	4.5	64.0*	0.2	13.0	7.0
SMILES	Platelet DG rel	SENP7 inh	SENP8 block-1	SENP8 block-2	SENP1 inh	SENP6 inh	SENP1 inh conf	SENP1 kinetic
Clc1cccc(Cl)c1C[n+]1ccc2ccccc2c1	11.1	3.6	-12.4	-43.6	67.6*	-3.4	6.7	13.4
NNC(=O)c1cc(-c2ccc(N)cc2)nc2ccc(Br)cc12	8.2	-1.0	-8.0	-11.2	49.1*	-2.9	25.6	23.1
NS(=O)(=O)c1cc2c(cc1Cl)NC(Cc1ccccc1)NS2(=O)=O (centres undefined)	3.6	-8.3	-4.8	20.9	1.5	-3.4	·	·
O=S(=O)(N/N=C/c1ccc(N2CCOCC2)cc1)c1ccccc1	0.7	2.2	7.7	13.2	37.2*	-34.7	32.3	24.6
COc1ccc(C(=O)/C=C/Nc2c(C)n(C)n(-c3ccccc3)c2=O)cc1OC	-1.4	4.0	4.8	-52.8	31.2*	7.7	-1.1	3.8
COc1ccc(-c2c(O)c(C#N)c(-c3ccccc3)n(-c3ccc(OC)cc3)c2=O)cc1	-7.6	3.5	-7.8	-291.1	77.8*	-12.5	2.1	5.4
CCOC(=O)C1=C(c2ccccc2)NC(=O)NC1c1cc(Cl)c(O)c(OC)c1 (centres undefined)	2.8	-8.4	0.3	11.2	31.8*	12.1	29.6	23.0
COc1cccc(C(=O)NCCS(=O)(=O)N2CCN(C(=O)c3ccco3)CC2)c1	4.6	-10.0	-19.5	3.1	-1.1	-10.4	·	·
COc1cc(S(=O)(=O)Nc2ccc3c(c2)C(=O)N(C)C3=O)ccc1NC(C)=O	·	1.9	9.0	-79.6	54.1*	-10.6	41.3*	43.4*
CCOP(=O)(OCC)/C(=N/OC(=O)c1ccc(Cl)cc1Cl)C(N)=O	2.5	2.2	2.3	21.0	1.1	-22.3	·	·
CN(c1ccccc1)S(=O)(=O)c1cccc(C(=O)Nc2ccc3c(c2)CCC3)c1	-2.3	8.4	3.7	12.9	2.0	5.9	·	·
COc1ccc(CC(N)c2csc(Nc3cc(NCc4ccco4)ncn3)n2)cc1 (centres undefined)	·	·	·	-31.9	-28.2	·	·	·
COc1ccc(N/N=C(/C)c2cnnc(-c3ccccc3)n2)cc1	1.5	3.2	1.1	36.2	65.9*	5.4	10.0	10.2
